The text below walks through data of ChEMBL document CHEMBL3734738, “A structure-activity relationship of non-peptide macrocyclic histone deacetylase inhibitors and their anti-proliferative and anti-inflammatory activities” (Bioorg Med Chem, 2015).

Assay [1] concerns the target T1, Histone deacetylase 8 (Homo sapiens, UniProt Q9BY41).
T1 sequence (Q9BY41 whole entry): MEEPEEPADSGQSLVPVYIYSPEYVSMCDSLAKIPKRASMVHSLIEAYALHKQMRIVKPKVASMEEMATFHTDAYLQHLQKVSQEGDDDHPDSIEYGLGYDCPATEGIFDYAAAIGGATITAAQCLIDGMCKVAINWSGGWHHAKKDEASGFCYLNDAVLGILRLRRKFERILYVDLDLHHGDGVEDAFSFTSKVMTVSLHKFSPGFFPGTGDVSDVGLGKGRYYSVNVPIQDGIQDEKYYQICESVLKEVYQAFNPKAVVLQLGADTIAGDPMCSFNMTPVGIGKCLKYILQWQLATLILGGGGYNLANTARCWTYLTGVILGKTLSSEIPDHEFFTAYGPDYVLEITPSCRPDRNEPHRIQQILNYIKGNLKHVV
The assay can be described thus: Inhibition of recombinant HDAC8 (unknown origin) expressed in Escherichia coli BL21(DE3) after 60 mins using trichostatin A by label-free mass spectrometry-based SAMDI assay.

For assay [2], the target named is Histone deacetylase 1 (Homo sapiens, UniProt Q13547). Put plainly: Inhibition of recombinant HDAC1 (unknown origin) expressed in Escherichia coli BL21(DE3) after 60 mins using trichostatin A by label-free mass spectrometry-based SAMDI assay.
Chain of Histone deacetylase 1 (Q13547 whole entry): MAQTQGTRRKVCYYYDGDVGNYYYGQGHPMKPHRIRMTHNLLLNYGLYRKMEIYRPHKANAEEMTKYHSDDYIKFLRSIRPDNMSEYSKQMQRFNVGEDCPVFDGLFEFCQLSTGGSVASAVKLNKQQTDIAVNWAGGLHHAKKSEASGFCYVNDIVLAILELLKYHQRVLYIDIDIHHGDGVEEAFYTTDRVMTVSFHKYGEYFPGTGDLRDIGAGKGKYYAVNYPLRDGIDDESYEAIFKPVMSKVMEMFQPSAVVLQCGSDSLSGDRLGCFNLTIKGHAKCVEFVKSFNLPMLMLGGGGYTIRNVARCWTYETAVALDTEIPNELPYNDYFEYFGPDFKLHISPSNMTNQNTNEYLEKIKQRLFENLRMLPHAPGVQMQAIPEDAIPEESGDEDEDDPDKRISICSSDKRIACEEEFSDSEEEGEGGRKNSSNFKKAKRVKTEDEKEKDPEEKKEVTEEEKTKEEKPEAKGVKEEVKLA
Assay [3] concerns the target T2, Protein deacetylase HDAC6 (Homo sapiens, UniProt Q9UBN7).
T2 sequence (Q9UBN7 whole entry): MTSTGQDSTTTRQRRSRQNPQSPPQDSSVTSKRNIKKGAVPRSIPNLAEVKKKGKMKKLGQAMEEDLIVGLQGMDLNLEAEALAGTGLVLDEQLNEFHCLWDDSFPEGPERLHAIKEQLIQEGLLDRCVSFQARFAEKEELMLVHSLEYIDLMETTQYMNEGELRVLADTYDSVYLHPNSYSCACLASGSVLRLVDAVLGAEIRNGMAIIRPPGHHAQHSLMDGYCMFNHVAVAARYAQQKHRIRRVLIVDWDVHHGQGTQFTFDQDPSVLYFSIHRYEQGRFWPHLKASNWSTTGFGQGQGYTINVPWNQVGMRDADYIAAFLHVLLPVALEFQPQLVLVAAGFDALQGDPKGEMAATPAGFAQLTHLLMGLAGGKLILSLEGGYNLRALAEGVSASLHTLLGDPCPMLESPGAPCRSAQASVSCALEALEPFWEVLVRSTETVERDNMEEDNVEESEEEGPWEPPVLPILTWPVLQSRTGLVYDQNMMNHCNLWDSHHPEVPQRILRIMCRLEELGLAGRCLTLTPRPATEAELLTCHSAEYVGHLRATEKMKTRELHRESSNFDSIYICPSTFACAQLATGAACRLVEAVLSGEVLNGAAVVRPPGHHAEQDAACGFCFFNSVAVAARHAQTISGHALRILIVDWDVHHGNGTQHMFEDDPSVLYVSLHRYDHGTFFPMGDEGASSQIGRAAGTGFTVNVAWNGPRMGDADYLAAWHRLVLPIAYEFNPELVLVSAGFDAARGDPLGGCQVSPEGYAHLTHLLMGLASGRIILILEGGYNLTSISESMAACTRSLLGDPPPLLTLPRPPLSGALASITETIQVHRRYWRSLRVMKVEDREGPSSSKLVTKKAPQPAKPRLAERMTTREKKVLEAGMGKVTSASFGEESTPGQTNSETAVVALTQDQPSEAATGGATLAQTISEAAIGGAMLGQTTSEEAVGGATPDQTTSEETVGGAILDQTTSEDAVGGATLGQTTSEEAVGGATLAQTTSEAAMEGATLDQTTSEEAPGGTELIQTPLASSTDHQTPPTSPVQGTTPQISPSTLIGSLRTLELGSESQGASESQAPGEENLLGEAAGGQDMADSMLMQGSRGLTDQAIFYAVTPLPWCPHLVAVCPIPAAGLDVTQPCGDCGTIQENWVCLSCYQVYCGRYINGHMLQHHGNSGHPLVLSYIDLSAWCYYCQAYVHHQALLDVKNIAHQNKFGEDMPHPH
The assay can be described thus: Inhibition of recombinant HDAC6 (unknown origin) expressed in Escherichia coli BL21(DE3) after 60 mins using trichostatin A by label-free mass spectrometry-based SAMDI assay.

Assay [4] can be described thus: Inhibition of NTHi-induced NF-kappaB activation in human BEAS-2B cells treated 1 hr before NTHi stimulation measured after 5 hrs by luciferase assay. The class given is cell-based.
Assay [5] is filed under the species Homo sapiens. The settings on record: at 1 µM.
Assay [6] concerns A549. The assay can be described thus: Cytotoxicity against human A549 cells after 72 hrs by MTS assay. Format: functional, cell-based. The gist of the method: (§1)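 Cells kept in DMEM with 10% FBS and 1% penicillin-streptomycin, seeded in 96-well plates for 24 h, then exposed to a range of drug concentrations for 72 h at 0.1% DMSO; viability read by MTS assay per manufacturer's protocol.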
(Tetrazolium assays rely on reduction of a dye to a coloured formazan, in cell work by metabolically active cells.)

The test system of assay [7] is MCF7. Put plainly: Cytotoxicity against human MCF7 cells after 72 hrs by MTS assay. As to conditions: mcf7; call rule not given here. Format: functional, cell-based. The gist of the method:
as §1

The test system of assay [8] is Vero. Put plainly: Cytotoxicity against African green monkey Vero cells after 72 hrs by MTS assay. The class given is cell-based. The settings on record: Chlorocebus sabaeus. The gist of the method: as §1
Where [9] appears, read: Homo sapiens, BEAS-2B, read-out: IC50.

Take `CC[C@H]1OC(=O)[C@H](C)[C@@H](O[C@@H]2C[C@](C)(OC)[C@H](O)[C@@H](C)O2)[C@@H](C)[C@@H](O[C@H]2O[C@@H](C)C[C@@H](N(C)Cc3ccc(-c4cn(CCCCCC(=O)NO)nn4)cc3)[C@@H]2O)[C@](C)(OC)C[C@@H](C)C(=O)[C@H](C)[C@H](O)[C@]1(C)O` (stereo in doubt): the IC50 (commonly the concentration needed to halve the response being measured) in assay [1] was 1180 nM; in assay [2], 533 nM; in assay [3], 3.61 nM; in assay [4] (setting [9]), 785 nM. Besides, the Imax in assay [5] was determined as 45.1%.
Regarding `CC[C@H]1OC(=O)[C@H](C)C(=O)[C@H](C)[C@@H](O[C@@H]2O[C@H](C)C[C@H](N(C)Cc3ccccc3-c3cn(CCCCCCC(=O)NO)nn3)[C@H]2O)[C@@](C)(OC)C[C@@H](C)C2=NCCN3C(=O)O[C@@]1(C)[C@H]3[C@H]2C`, the IC50 in assay [1] was 2450 nM; in assay [2], above 10000 nM; in assay [3], 75.4 nM; in assay [6] (a549), “Not Active”; in assay [7], “Not Active”.
Turning to `CC[C@H]1OC(=O)[C@H](C)[C@@H](O[C@@H]2C[C@](C)(OC)[C@@](O)(CN(C)Cc3ccc(-c4cn(CCCCCC(=O)NO)nn4)cc3)[C@@H](C)O2)[C@@H](C)[C@@H](O[C@H]2O[C@@H](C)C[C@@H](N(C)C)[C@@H]2O)[C@](C)(OC)C[C@@H](C)C(=O)[C@H](C)[C@H](O)[C@]1(C)O`, the 50% inhibitory concentration (IC50) in assay [1] is 985 nM; in assay [2], 652 nM; in assay [3] it was 5.89 nM; in assay [4] (setting [9]), 785 nM. The molecule also came in with an Imax in assay [5] of 50.7%.
With `CC[C@@H]1OC(=O)[C@H](C)[C@@H](O[C@@H]2C[C@](C)(OC)[C@@](O)(CN(C)Cc3ccc(-c4cn(CCCCCC(=O)NO)nn4)cc3)[C@@H](C)O2)[C@@H](C)[C@@H](O[C@@H]2O[C@H](C)C[C@H](N(C)C)[C@H]2O)[C@](C)(O)C[C@@H](C)CN(C)[C@H](C)[C@@H](O)[C@]1(C)O`, the concentration for half-maximal inhibition (IC50) in assay [1] was determined as 786 nM; in assay [2] it was 203 nM; in assay [3], 31.9 nM; in assay [4] (setting [9]), 368 nM. The molecule also returned an Imax in assay [5] of 46.1%.
Take `CC[C@H]1OC(=O)[C@@H](C)[C@H](O[C@H]2C[C@@](C)(OC)[C@](O)(CN(C)Cc3ccc(-c4cn(CCCCCCC(=O)NO)nn4)cc3)[C@H](C)O2)[C@H](C)[C@H](O[C@H]2O[C@@H](C)C[C@@H](N(C)C)[C@@H]2O)[C@@](C)(O)C[C@H](C)CN(C)[C@@H](C)[C@H](O)[C@@]1(C)O`: the IC50 in assay [1] is 817 nM; in assay [2] it was 50.4 nM; in assay [3], 31.3 nM; in assay [6] (a549), “Not Active”; in assay [7], “Not Active”.
For `CC[C@H]1OC(=O)[C@H](C)C(=O)[C@H](C)[C@@H](O[C@@H]2O[C@H](C)C[C@H](N(C)Cc3cccc(-c4cn(CCCCCC(=O)NO)nn4)c3)[C@H]2O)[C@@](C)(OC)C[C@@H](C)C2=NCCN3C(=O)O[C@@]1(C)[C@H]3[C@H]2C`, the IC50 in assay [1] is 3230 nM; in assay [2], 109 nM; in assay [3], 17.5 nM; in assay [6] (a549), “Not Active”; in assay [7], “Not Active”; in assay [4], “Not Active”. The same molecule yielded an Imax in assay [5] of 71%.
`CC[C@@H]1OC(=O)[C@@H](C)[C@H](O[C@H]2C[C@@](C)(OC)[C@@H](O)[C@H](C)O2)[C@@H](C)[C@H](O[C@H]2O[C@@H](C)C[C@@H](N(C)C)[C@@H]2O)[C@](C)(O)C[C@H](C)CN(Cc2ccc(-c3cn(CCCCC(=O)NO)nn3)cc2)[C@H](C)[C@H](O)[C@@]1(C)O`: the IC50 was above 10000 nM in assay [1]; 2550 nM in assay [2]; 24.5 nM in assay [3]; “Not Active” in assay [6] (a549); “Not Active” in assay [7].
On to `CC[C@@H]1OC(=O)[C@H](C)[C@@H](O[C@@H]2C[C@](C)(OC)[C@H](O)[C@@H](C)O2)[C@@H](C)[C@@H](O[C@@H]2O[C@H](C)C[C@H](N(C)Cc3ccccc3-c3cn(CCCCCCC(=O)NO)nn3)[C@H]2O)[C@](C)(O)C[C@@H](C)CN(C)[C@H](C)[C@@H](O)[C@]1(C)O`, for which the IC50 in assay [1] was 1280 nM; in assay [2], 923 nM; in assay [3], 30.9 nM; in assay [6] (a549) it was “Not Active”; in assay [7], “Not Active”.
As for `CC[C@H]1OC(=O)[C@@H](C)[C@H](O[C@H]2C[C@@](C)(OC)[C@](O)(CN(C)C)[C@H](C)O2)[C@H](C)[C@H](O[C@H]2O[C@@H](C)C[C@@H](N(C)Cc3ccc(-c4cn(CCCCCCC(=O)NO)nn4)cc3)[C@@H]2O)[C@@](C)(O)C[C@H](C)CN(C)[C@@H](C)[C@H](O)[C@@]1(C)O`, the IC50 in assay [1] was found to be 749 nM; in assay [2], 79.5 nM; in assay [3] it was 18.9 nM; in assay [6] (Homo sapiens, A549, 72 h, read-out: IC50), 6800 nM; in assay [8], 5730 nM; in assay [4] (setting [9]), 575 nM. For the same molecule, the Imax in assay [5] amounted to 43.4%.
With `CC[C@H]1OC(=O)[C@@H](C)[C@H](O[C@H]2C[C@@](C)(OC)[C@@H](O)[C@H](C)O2)[C@H](C)[C@H](O[C@H]2O[C@@H](C)C[C@@H](N(C)Cc3ccc(-c4cn(CCCC(=O)NO)nn4)cc3)[C@@H]2O)[C@@](C)(O)C[C@H](C)CN(C)[C@@H](C)[C@H](O)[C@@]1(C)O`, the IC50 in assay [1] was above 10000 nM; in assay [2] it was above 10000 nM; in assay [3], 106 nM; in assay [6] (a549) it was “Not Active”; in assay [7], “Not Active”.
Regarding `CC[C@H]1OC(=O)[C@H](C)C(=O)[C@H](C)[C@@H](O[C@@H]2O[C@H](C)C[C@H](N(C)Cc3ccc(-c4cn(CCCCC(=O)NO)nn4)cc3)[C@H]2O)[C@@](C)(OC)C[C@@H](C)C2=NCCN3C(=O)O[C@@]1(C)[C@H]3[C@H]2C`, the IC50 was determined as 3210 nM in assay [1], 269 nM in assay [2] and 77.2 nM in assay [3].
On to `CC[C@@H]1OC(=O)[C@H](C)[C@@H](O[C@H]2C[C@@](C)(OC)[C@](O)(CN(C)C)[C@H](C)O2)[C@@H](C)[C@@H](O[C@@H]2O[C@H](C)C[C@H](N(C)Cc3ccc(-c4cn(CCCCCC(=O)NO)nn4)cc3)[C@H]2O)[C@](C)(O)C[C@@H](C)CN(C)[C@H](C)[C@@H](O)[C@]1(C)O`, for which the half-maximal inhibitory concentration (IC50) in assay [1] stood at 1090 nM; in assay [2], 160 nM; in assay [3] it was 14.7 nM.
For the molecule `CC[C@@H]1OC(=O)[C@@H](C)[C@H](O[C@H]2C[C@@](C)(OC)[C@@H](O)[C@H](C)O2)[C@H](C)[C@H](O[C@@H]2O[C@H](C)C[C@H](N(C)Cc3ccc(-c4cn(CCCCC(=O)NO)nn4)cc3)[C@H]2O)[C@@](C)(OC)C[C@H](C)C(=O)[C@@H](C)[C@@H](O)[C@@]1(C)O`, the IC50 was 877 nM in assay [1], 4870 nM in assay [2] and 120 nM in assay [3].
